# Source: ChEMBL document CHEMBL2062460, “Disubstituted thiourea derivatives and their activity on CNS: synthesis and biological evaluation” (Eur J Med Chem, 2012)
# Calls of active or inactive are those of the source. No cut-off for these calls is given here.
# Columns and labels:
# [1] = system: Mus musculus; assay: Antinociceptive activity in Albino Swiss mouse administered at doses equivalent to 0.025 to 0.1 ED50, ip; type: functional, organism-based
# [2] = system: Staphylococcus epidermidis; assay: Antibacterial activity against methicillin-resistant Staphylococcus epidermidis clinical isolate 343/09 after 18 hrs by twofold serial agar dilution technique; type: functional; conditions: clinical isolate 343/09, 18 h
# In short: (§1)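 Clinical isolates came from patients in Warsaw Medical University Hospitals and were classed as methicillin-susceptible or -resistant. MIC was determined by twofold serial agar dilution on Mueller–Hinton II agar (CLSI), 3.125–400 µg/mL in agar, with compounds in methanol or DMSO. Inoculum was 10^4 CFU/mL and plates were read after 18 h at 35 °C.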
# [3] = system: Mus musculus; assay: Antinociceptive activity in Albino Swiss mouse administered at doses equivalent to 0.025 to 0.1 ED50, ip in presence of naloxone; type: functional, organism-based
# In short: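 Acetic acid (0.6%, i.p.) writhing test in male Albino Swiss mice, compound i.p. in 0.5% methylcellulose 60 min prior, with naloxone 5 mg/kg s.c.; writhes counted 10 min from 5 min post-acid; mean ± S.E.M., 8–10 mice per group.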
# [4] = system: Mus musculus; assay: Anticonvulsant activity in Albino Swiss mouse assessed as protection against pentylenetetrazole-induced mortality administered at doses equivalent to 0.1 ED50, ip; type: functional, organism-based
# [5] = system: HepG2; assay: Cytotoxicity against human HepG2 cells after 96 hrs by MTT assay; type: functional; conditions: HepG2, 96 h
# In short: (§2)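 Solid tumour lines were seeded at 1 × 10^5 cells/ml in line-specific media with 10% FCS and antibiotics. Serial dilutions from a 100 mM DMSO stock were added. After 96 h at 37 °C in 5% CO2, viability was read by MTT. The 50% growth-inhibiting concentration (µM) was obtained by linear regression versus untreated controls. Values are means of three independent determinations.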
# [6] = Cytotoxicity against human MRC5 cells after 96 hrs by MTT assay; type: cell-based
# In short: (§3)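 Normal fibroblasts seeded at 1 × 10^5 cells/ml in specific media with 10% FCS and antibiotics; serial compound dilutions (100 mM DMSO stock); 96 h at 37 °C, 5% CO2; MTT read-out; 50% proliferation-reduction concentration by linear regression vs untreated controls; mean of three determinations.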
# [7] = system: Staphylococcus epidermidis; assay: Antibacterial activity against methicillin-resistant Staphylococcus epidermidis clinical isolate 311/08 after 18 hrs by twofold serial agar dilution technique; type: functional; conditions: clinical isolate 311/08, 18 h; in short: as §1
# [8] = system: MCF7; assay: Cytotoxicity against human MCF7 cells after 96 hrs by MTT assay; type: functional; conditions: MCF7, 96 h; in short: as §2
# [9] = system: Mus musculus; assay: Anticonvulsant activity in Albino Swiss mouse assessed as protection against pentylenetetrazole-induced severity of clonic or tonic seizures administered at doses equivalent to 0.1 ED50, ip; type: functional, organism-based
# [10] = system: Staphylococcus epidermidis; assay: Antibacterial activity against methicillin-resistant Staphylococcus epidermidis clinical isolate 317/08 after 18 hrs by twofold serial agar dilution technique; type: functional; conditions: clinical isolate 317/08, 18 h; in short: as §1
# [11] = system: DU-145; assay: Cytotoxicity against human DU145 cells after 96 hrs by MTT assay; type: functional; conditions: DU-145, 96 h; in short: as §2
# [12] = system: SK-MES-1; assay: Cytotoxicity against human SKMES1 cells after 96 hrs by MTT assay; type: functional; conditions: SK-MES-1, 96 h; in short: as §2
# [13] = system: Staphylococcus epidermidis; assay: Antibacterial activity against methicillin-resistant Staphylococcus epidermidis clinical isolate 316/08 after 18 hrs by twofold serial agar dilution technique; type: functional; conditions: clinical isolate 316/08, 18 h; in short: as §1
# [14] = system: Mus musculus; assay: Toxicity in Albino Swiss mouse assessed as motor coordination administered at doses equivalent to 0.1 ED50, ip by rota rod test; type: organism-based; conditions: in vivo
# [15] = Cytotoxicity against human MT4 cells after 96 hrs by MTT assay; type: cell-based
# [16] = system: Staphylococcus epidermidis; assay: Antibacterial activity against methicillin-resistant Staphylococcus epidermidis clinical isolate 340/09 after 18 hrs by twofold serial agar dilution technique; type: functional; conditions: clinical isolate 340/09, 18 h; in short: as §1
# [17] = system: Staphylococcus epidermidis; assay: Antibacterial activity against methicillin-resistant Staphylococcus epidermidis clinical isolate 342/09 after 18 hrs by twofold serial agar dilution technique; type: functional; conditions: clinical isolate 342/09, 18 h; in short: as §1
# [18] = system: Staphylococcus epidermidis; assay: Antibacterial activity against methicillin-resistant Staphylococcus epidermidis clinical isolate 377/09 after 18 hrs by twofold serial agar dilution technique; type: functional; conditions: clinical isolate 377/09, 18 h; in short: as §1
# [19] = system: CCRF-SB; assay: Cytotoxicity against human CCRF-SB cells after 96 hrs by MTT assay; type: functional
# In short: (§4)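 Haematological tumour lines were seeded at 1 × 10^5 cells/ml in RPMI-1640 with 10% FCS plus penicillin/streptomycin. Serial dilutions from a 100 mM DMSO stock were added. After 96 h at 37 °C in 5% CO2, viability was read by MTT. The 50% proliferation-inhibiting concentration (µM) was obtained by linear regression against untreated controls, which completed at least three rounds of multiplication. Values are means of three determinations.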
# [20] = system: Staphylococcus epidermidis; assay: Antibacterial activity against methicillin-resistant Staphylococcus epidermidis clinical isolate 318/08 after 18 hrs by twofold serial agar dilution technique; type: functional; conditions: clinical isolate 318/08, 18 h; in short: as §1
# [21] = system: Mus musculus; assay: Toxicity in Albino Swiss mouse assessed as motor coordination administered at doses equivalent to 0.1 ED50, ip by chimney test; type: organism-based; conditions: in vivo
# [22] = system: Mus musculus; assay: Toxicity in Albino Swiss mouse assessed as effect on amphetamine-induced hyperactivity administered at doses equivalent to 0.1 ED50, ip; type: organism-based; conditions: in vivo
# In short: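 Compound i.p. in 0.5% methylcellulose 60 min before test; amphetamine 5 mg/kg s.c. 30 min before test; single mice in photoresistor actometers, light-beam crossings counted for 30 min.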
# [23] = system: Staphylococcus epidermidis; assay: Antibacterial activity against methicillin-resistant Staphylococcus epidermidis clinical isolate 341/09 after 18 hrs by twofold serial agar dilution technique; type: functional; conditions: clinical isolate 341/09, 18 h; in short: as §1
# [24] = system: Mus musculus; assay: Reduction of body temperature in normothermic Albino Swiss mouse administered at doses equivalent to 0.1 ED50, ip measured in rectum by thermistor thermometer analysis; type: ADME, organism-based; conditions: in vivo
# [25] = system: Mus musculus; assay: Toxicity in Albino Swiss mouse assessed as locomotor activity administered at doses equivalent to 0.1 ED50, ip measured after 1 hr for 30 mins; type: organism-based; conditions: in vivo
# In short: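 Spontaneous locomotor activity of single male Albino Swiss mice in photoresistor actometers (two light beams), beam crossings recorded for 30 min, starting 60 min after i.p. compound in 0.5% methylcellulose.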
# [26] = system: Mus musculus; assay: Reduction of 5-hydroxytryptophan-induced head twitch in Albino Swiss mouse administered at doses equivalent to 0.1 ED50, ip; type: functional, organism-based
# [27] = system: Human immunodeficiency virus 1; assay: Antiviral activity against HIV1 infected in human MT4 cells assessed as virus-induced cytopathogenicity after 4 days by MTT assay; type: functional, organism-based; conditions: Human immunodeficiency virus 1, MT4, 96 h
# [28] = system: CCRF-CEM; assay: Cytotoxicity against human CCRF-CEM cells after 96 hrs by MTT assay; type: functional; in short: as §4
# [29] = system: WIL2-NS; assay: Cytotoxicity against human WIL2-NS cells after 96 hrs by MTT assay; type: functional; in short: as §4
# [30] = system: Staphylococcus epidermidis; assay: Antibacterial activity against methicillin-resistant Staphylococcus epidermidis clinical isolate 315/08 after 18 hrs by twofold serial agar dilution technique; type: functional; conditions: clinical isolate 315/08, 18 h; in short: as §1
# [31] = system: SK-MEL-28; assay: Cytotoxicity against human SK-MEL-28 cells after 96 hrs by MTT assay; type: functional; conditions: SK-MEL-28, 96 h; in short: as §2
# [32] = Cytotoxicity against human CRL7065 cells after 96 hrs by MTT assay; type: cell-based, CRL-7065; in short: as §3
compound,measurement,setting,value
Nc1ncnn1/C(S)=N/Cc1ccccc1,Activity,[1],Active
same,MIC,[2],> 400 µg/mL
same,Activity,[3],inactive
same,Activity,[4],inactive
same,CC50,[5],78 µM
same,CC50 at 96 h,[6],43 µM
same,MIC,[7],> 400 µg/mL
same,CC50,[8],49 µM
same,Activity,[9],inactive
same,MIC,[10],> 400 µg/mL
same,CC50,[11],11 µM
same,CC50,[12],85 µM
same,MIC,[13],> 400 µg/mL
same,Activity,[14],Non-toxic
same,CC50 at 96 h,[15],7.4 µM
same,MIC,[16],> 400 µg/mL
same,MIC,[17],> 400 µg/mL
same,MIC,[18],> 400 µg/mL
same,CC50,[19],42 µM
same,MIC,[20],> 400 µg/mL
same,Activity,[21],Non-toxic
same,Activity,[22],Non-toxic
same,MIC,[23],> 400 µg/mL
same,Activity,[24],Toxic
same,Activity,[25],Non-toxic
same,Activity,[26],Active
same,EC50,[27],> 7.4 µM
same,CC50,[28],39 µM
same,CC50,[29],52 µM
same,MIC,[30],> 400 µg/mL
same,CC50,[31],72 µM
same,CC50 at 96 h,[32],47 µM
